Measured values reported in ChEMBL document CHEMBL1129741, “Synthesis and hypolipidemic activities of novel 2-[4-[diethoxyphosphoryl)methyl]phenyl]quinazolines and 4(3H)-quinazolinones” (J Med Chem, 1996).

Tests used:
[1] = system: Rattus norvegicus; test: Effect on change in plasma triglycerides (TG) in triton-induced hyperlipidemic rats after peroral administration of 100 mg/kg.; type: functional; conditions: route oral
[2] = system: Rattus norvegicus; test: Effect on change in total cholesterol (TC) in triton-induced hyperlipidemic rats after peroral administration of 100 mg/kg.; type: functional; conditions: route oral
[3] = Partition coefficient (logP) (HPLC); type: physicochemical; conditions: octanol/water
Summary of the method: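 Apparent log P* was estimated from reverse-phase HPLC retention time against methyl, ethyl, n-propyl, n-butyl and n-hexyl benzoate standards. Column was C18 at 40 °C with mobile phase CH3OH/0.05 M […] pH 7.4 at 1.0 mL/min, and detection was UV at 230 nm.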

[4] = system: Rattus norvegicus; test: Effect on change in plasma triglycerides (TG) in triton-induced hyperlipidemic rats after po administration of 10 mg/kg; type: functional
[5] = system: Rattus norvegicus; test: Effect on change in total cholesterol (TC) in triton-induced hyperlipidemic rats after po administration of 10 mg/kg; type: functional

Work on `CCOP(=O)(Cc1ccc(-c2nc3ccc(Br)cc3c(=O)n2CC(=O)O)cc1)OCC` yielded a Change [1] of 13% and a Change [2] of 5%.

In the case of `CCOP(=O)(Cc1ccc(-c2nc(OC)c3cc(Br)ccc3n2)cc1)OCC`, the logP [3] is reported as 6.37, the Change [1] is reported as 2% and the Change [2] is reported as 1%.

For `C=CCOc1nc(-c2ccc(CP(=O)(OCC)OCC)cc2)nc2ccc(Br)cc12`, the Change [1] was -18% and the Change [2] was -2%.

With `CCOP(=O)(Cc1ccc(C(=O)Nc2ccc(Br)cc2C#N)cc1)OCC` [IBROLIPIM] the logP [3] was 3.21, the Change [4] was -54% and the Change [1] was < -85%. For the same molecule, the Change [5] was -27% and the Change [2] was < -69%.

For `CCOP(=O)(Cc1ccc(-c2nc3ccc(Br)cc3c(=O)n2C)cc1)OCC`, the logP [3] was 4.09, the Change [1] was <-35% and the Change [2] was <-16%.

`CCOP(=O)(Cc1ccc(-c2nc(OCC(=O)O)c3cc(Br)ccc3n2)cc1)OCC` showed a Change [1] of -2% and a Change [2] of -14%.

For `CCOP(=O)(Cc1ccc(-c2nc(Oc3ccccc3)c3cc(Br)ccc3n2)cc1)OCC`, the logP [3] was 7.67, the Change [1] was <16% and the Change [2] was 4%.

`CCOP(=O)(Cc1ccc(-c2nc(O)c3ccccc3n2)cc1)OCC` gave a logP [3] of 2.55.

`CCOP(=O)(Cc1ccc(-c2nc(O)c3c(F)cccc3n2)cc1)OCC` gave a logP [3] of 3.13, a Change [1] of -8% and a Change [2] of -8%.

For `COc1cc2nc(-c3ccc(CP(=O)(OC)OC)cc3)nc(OC)c2cc1OC`, the logP [3] was 3.75, the Change [1] was <-52% and the Change [2] was <-48%.

In the case of `C=CCOc1nc(-c2ccc(CP(=O)(OCC)OCC)cc2)nc2cc(OC)c(OC)cc12`, the Change [1] is reported as <-71% and the Change [2] is reported as <-35%.

With `CCOP(=O)(Cc1ccc(-c2nc3ccccc3c(=O)n2C)cc1)OCC` the logP [3] was 3.29, the Change [1] was <31% and the Change [2] was 38%.

In the case of `COc1cc2nc(-c3ccc(CP(=O)(OC)OC)cc3)n(C)c(=O)c2cc1OC`, the logP [3] is reported as 2.65, the Change [1] is reported as <-41% and the Change [2] is reported as <-27%.

With `CC(C)OP(=O)(Cc1ccc(-c2nc3ccc(Br)cc3c(=O)n2C)cc1)OC(C)C` the logP [3] was 4.88, the Change [1] was <-37% and the Change [2] was -11%.

For `COc1nc(-c2ccc(CP(=O)(OC)OC)cc2)nc2ccc(Br)cc12`, the logP [3] was 5.61, the Change [1] was -9% and the Change [2] was -9%.

Work on `CCOP(=O)(Cc1ccc(-c2nc(OC)c3c(F)cccc3n2)cc1)OCC` yielded a logP [3] of 5.13, a Change [1] of -28% and a Change [2] of -25%.

For `CCOP(=O)(Cc1ccc(-c2nc3cccc(F)c3c(=O)n2C)cc1)OCC`, the logP [3] was 3.18, the Change [1] was -12% and the Change [2] was <-15%.

With `COc1cc2nc(-c3ccc(CP(=O)(OC(C)C)OC(C)C)cc3)nc(OC)c2cc1OC` the logP [3] was 5.53, the Change [1] was <-81% and the Change [2] was < -60%.

With `CCOP(=O)(Cc1ccc(-c2nc(OC)c3cc(OC)c(OC)cc3n2)cc1)OCC` the logP [3] was 4.51, the Change [1] was <-86% and the Change [2] was <-60%.

For `CCOP(=O)(Cc1ccc(-c2nc(OCc3ccccc3)c3cc(OC)c(OC)cc3n2)cc1)OCC`, the Change [1] was <-40% and the Change [2] was <-21%.

For `C=CCn1c(-c2ccc(CP(=O)(OCC)OCC)cc2)nc2cc(OC)c(OC)cc2c1=O`, the Change [4] was <-61% and the Change [5] was <-41%.

For `CCOP(=O)(Cc1ccc(-c2nc3ccc(Br)cc3c(=O)n2CC)cc1)OCC`, the Change [1] was <-42% and the Change [2] was <-29%.

In the case of `CCOP(=O)(Cc1ccc(-c2nc(OC)c3ccccc3n2)cc1)OCC`, the logP [3] is reported as 5.26, the Change [1] is reported as -5% and the Change [2] is reported as 56%.

For `C=CCn1c(-c2ccc(CP(=O)(OCC)OCC)cc2)nc2ccc(Br)cc2c1=O`, the Change [1] was <-43% and the Change [2] was <-25%.

With `CCOP(=O)(Cc1ccc(-c2nc3cc(OC)c(OC)cc3c(=O)n2Cc2ccccc2)cc1)OCC` the logP [3] was 4.49, the Change [4] was < -30% and the Change [1] was <-85%. The Change [5] was < -15% and the Change [2] was <-60%.

In the case of `CCOP(=O)(Cc1ccc(-c2nc(O)c3cc(OC)c(OC)cc3n2)cc1)OCC`, the logP [3] is reported as 3.36, the Change [1] is reported as -37% and the Change [2] is reported as <-22%.

For `CCOc1nc(-c2ccc(CP(=O)(OCC)OCC)cc2)nc2ccc(Br)cc12`, the logP [3] was 7.01, the Change [1] was <-29% and the Change [2] was -14%.

In the case of `CCOP(=O)(Cc1ccc(-c2nc3cc(OC)c(OC)cc3c(=O)n2C)cc1)OCC`, the logP [3] is reported as 3.41, the Change [4] is reported as -21% and the Change [1] is reported as <-86%. For the same molecule, the Change [5] was -11% and the Change [2] was <-51%.

With `COc1cc2nc(-c3ccc(CP(=O)(OC(C)C)OC(C)C)cc3)nc(O)c2cc1OC` the logP [3] was 4.38, the Change [1] was -32% and the Change [2] was <-35%.

For `CCOP(=O)(Cc1ccc(-c2nc3ccc(Br)cc3c(=O)n2Cc2ccccc2)cc1)OCC`, the logP [3] was 5.17, the Change [1] was <-54% and the Change [2] was <-34%.

With `CCOP(=O)(Cc1ccc(-c2nc(OCc3ccc(Br)cc3F)c3cc(Br)ccc3n2)cc1)OCC` the Change [1] was -4% and the Change [2] was <-12%.

`COc1cc2nc(-c3ccc(CP(=O)(OC)OC)cc3)nc(O)c2cc1OC` showed a logP [3] of 2.6, a Change [1] of -11% and a Change [2] of -18%.

Work on `CCOP(=O)(Cc1ccc(-c2nc3ccc(Br)cc3c(=O)n2Cc2ccc(Br)cc2F)cc1)OCC` yielded a Change [1] of -16% and a Change [2] of -1%.

With `COc1cc2nc(-c3ccc(CP(=O)(OC(C)C)OC(C)C)cc3)n(C)c(=O)c2cc1OC` the logP [3] was 4.2, the Change [4] was -8% and the Change [1] was <-81%. The Change [5] was -4% and the Change [2] was <-58%.
